Source: PubChem BioAssay AID2770 (The Scripps Research Institute Molecular Screening Center, 2010)
The source made the active and inactive calls. How the calls were made is not given here.

Tests used:
Test in all cases: calcium influx via other TRP channels, profiling panel, selectivity assay for TRPML3 agonist project, cell-based, Fura-2 calcium ratio, transfected HEK293, SAR round 1 (AID 2770)
[1] = tested on: mTRPML2 (mucolipin 2)
Method in brief: (§1)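 System: HEK293 cells transiently expressing human, mouse or zebrafish TRP channels, or mock-transfected; Quantity: 20-30 cells imaged per experiment; Medium: HEPES-buffered bath solution at pH 7.4; Schedule: compound perfusion 20-25 h post-transfection, then 2 min calcium imaging; Measured by: ratiometric fluorescence imaging with 4 µM fura-2-AM calcium dye; Replication: n ≥3 independent experiments.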

[2] = biological target: Ion channel NompC (Danio rerio) (UniProt Q7T1G6); settings: drTRPN1
Method in brief: as §1

[3] = tested on: mTRPV2
Method in brief: as §1

[4] = tested on: hTRPA1
Method in brief: as §1

[5] = tested on: hTRPC3
Method in brief: as §1

[6] = tested on: HEK cells; settings: at 10 µM, active compounds read high
Method in brief: as §1

[7] = tested on: hTRPM2
Method in brief: as §1

[8] = biological target: Mucolipin-1 (Homo sapiens) (UniProt Q9GZU1)
Mucolipin-1 (Homo sapiens), sequence (Q9GZU1 whole entry, looked up): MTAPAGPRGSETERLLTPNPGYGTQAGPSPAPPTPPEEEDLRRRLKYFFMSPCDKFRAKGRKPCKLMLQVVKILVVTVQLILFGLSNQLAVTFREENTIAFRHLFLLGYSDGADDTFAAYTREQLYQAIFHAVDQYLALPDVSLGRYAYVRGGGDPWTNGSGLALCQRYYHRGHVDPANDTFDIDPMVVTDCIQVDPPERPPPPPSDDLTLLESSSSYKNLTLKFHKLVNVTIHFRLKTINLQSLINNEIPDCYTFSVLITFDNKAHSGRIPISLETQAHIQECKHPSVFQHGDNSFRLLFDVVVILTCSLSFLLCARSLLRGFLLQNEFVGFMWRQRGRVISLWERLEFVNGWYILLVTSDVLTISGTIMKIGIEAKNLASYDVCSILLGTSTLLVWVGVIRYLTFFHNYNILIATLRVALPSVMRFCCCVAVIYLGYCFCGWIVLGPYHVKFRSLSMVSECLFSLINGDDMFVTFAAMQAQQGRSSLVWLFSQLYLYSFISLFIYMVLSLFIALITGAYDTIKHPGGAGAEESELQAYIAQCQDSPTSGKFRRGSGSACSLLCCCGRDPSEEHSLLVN
Method in brief: as §1

[9] = hTRPML1 (NC) plasma membrane variant

| outcome [2] | outcome [3] | outcome [4] | outcome [5] | outcome [7] | outcome ([8]; hTRPML1) | outcome [8, 9] | SMILES | outcome [1] | Fura-2 340/380 ratio change [6] |
| --- | --- | --- | --- | --- | --- | --- | --- | --- | --- |
| inactive; selective for TRPML3 | inactive; selective for TRPML3 | inactive; selective for TRPML3 | inactive; selective for TRPML3 | inactive; selective for TRPML3 | inactive; selective for TRPML3 | inactive; selective for TRPML3 | Cc1ccc(S(=O)(=O)n2nccc2-c2c(-c3ccc(Cl)cc3)noc2C)cc1 | inactive; selective for TRPML3 | -0.005 (inactive) |
| inactive; selective for TRPML3 | inactive; selective for TRPML3 | inactive; selective for TRPML3 | inactive; selective for TRPML3 | inactive; selective for TRPML3 | inactive; selective for TRPML3 | inactive; selective for TRPML3 | CC1CCN(S(=O)(=O)c2ccc(C(C)C)cc2)CC1 | inactive; selective for TRPML3 | -0.008 (inactive) |
| inactive; selective for TRPML3 | inactive; selective for TRPML3 | inactive; selective for TRPML3 | inactive; selective for TRPML3 | inactive; selective for TRPML3 | inactive; selective for TRPML3 | inactive; selective for TRPML3 | CCOc1ccc(S(=O)(=O)N2CCCCCC2)c2ccccc12 | inactive; selective for TRPML3 | -0.011 (inactive) |
